# Published values collected from several papers.
# Target: 5-hydroxytryptamine receptor 2B (HTR2B, Homo sapiens, UniProt P41595)
Compound,test,setting,quantity,result
O=C1N=C(N2CCCCN2)S/C1=C\c1ccc(F)cc1O,"ligand displacement, radioligand",10 µM,inhibition,< 10%
Clc1cccc(OC[C@@H]2CN(CCN3CCc4ccccc43)CCO2)c1,"calcium signal, agonist, fluorescence",,Emax,71.2%
Cc1ncc(-c2cc(Cl)ccc2F)cc1-n1c(=O)n(CC(N)=O)c2ccccc21,ligand displacement,10 µM,inhibition,72%
CCN(CC)c1ccc(C2Nc3ccc(C(=O)c4ccccc4)cc3NC3=C2C(=O)CC(C)(C)C3)cc1 (centres unmarked),"ligand displacement, radioligand",10 µM,inhibition,50%
C#CCOCCOCCOc1ccc2c3c1C1CCCC1N3CCNC2 (racemic),"ligand displacement, radioligand",10 µM,inhibition,~70%
CCN(Cc1ccccc1C(F)(F)F)C(=O)C1CCN(S(=O)(=O)c2ccc3[nH]ncc3c2)CC1,"ligand displacement, radioligand",10 µM,inhibition,32%
O=C(c1ccc(Cl)cc1)N(Cc1ccccc1)C1CCCCC1,"ligand displacement, radioligand",10 µM,inhibition,19.9%
N#Cc1cc(Cn2c(N3CCCC3)nc3ccccc32)ccc1F,ligand displacement,10 µM,inhibition,30.4%
O=C(Nc1ccc(S(=O)(=O)N2CCC(Cl)CC2)cc1)c1ccc([N+](=O)[O-])o1,"ligand displacement, radioligand",10 µM,inhibition,8%
Ic1cccc2cnccc12,"ligand displacement, radioligand",10 µM,inhibition,79%
CCCNc1nc2ccccc2n1Cc1ccc(Cl)cc1,ligand displacement,10 µM,inhibition,96.3%
O=C(O)c1cc(-c2ccc(C3CCNCC3)cc2)c2ccc(-c3ccc(C(F)(F)F)cc3)cc2c1,ligand displacement,10 µM,inhibition,7.95%
Nc1ccc(-c2ccncc2)cc1NC(=O)N1CCCC1,"ligand displacement, radioligand",10 µM,inhibition,14%
O=C(c1ccc(F)cc1)N(Cc1ccccc1)C1CCCCC1,"cell-free assay, radioligand",10 µM,inhibition,20%
